{"source": "ChEMBL document CHEMBL1255483", "about": "“Intra- and extracellular activities of dicloxacillin against Staphylococcus aureus in vivo and in vitro” (Antimicrob Agents Chemother, 2010)", "key": {"[1]": {"test": "fT>MIC in Staphylococcus aureus E19977 infected NMRI mouse at 80 mg/kg administered every 8 hrs", "format": "functional", "summary_of_the_method": "(§1)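 Calculated percentage of 24 h at steady state that free plasma DCX exceeds the strain MIC (microdilution, pH 7.4). Concentrations were simulated from single subcutaneous dose plasma curves in NMRI mice (S. lutea bioassay), adjusted with a square-root model of concentration-dependent free fraction from ultrafiltration. The regimen was dosed subcutaneously in mice infected intraperitoneally with 10^7.4 CFU, and peritoneal CFU were read after 24 h of therapy.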"}, "[2]": {"test": "fT>MIC in Staphylococcus aureus E19977 infected NMRI mouse at 240 mg/kg administered every 6 hrs", "format": "functional", "summary_of_the_method": "as §1"}, "[3]": {"test": "fT>MIC in Staphylococcus aureus E19977 infected NMRI mouse at 200 mg/kg administered every 6 hrs", "format": "functional", "summary_of_the_method": "as §1"}, "[4]": {"test": "fT>MIC in Staphylococcus aureus E19977 infected NMRI mouse at 400 mg/kg administered every 12 hrs", "format": "functional", "summary_of_the_method": "as §1"}, "Staphylococcus aureus [5]": {"system": "Staphylococcus aureus", "test": "Bacteriostatic activity against Staphylococcus aureus ATCC 25923 after 24 hrs", "format": "functional", "summary_of_the_method": "(§2)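 Extracellular broth time- and concentration-kill test. The inoculum was ~10⁶ CFU/ml, exposed to a wide range of DCX concentrations, with CFU counted after 5 and 24 h. The read-out was Δlog CFU/ml versus time zero (mean ± SD, n = 3). A sigmoidal fit with slope 1 gave Emax and EC50. Cstatic was read by graphical interpolation as the concentration giving no change from the inoculum.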"}, "Staphylococcus aureus [6]": {"system": "Staphylococcus aureus", "test": "Bactericidal activity against Staphylococcus aureus ATCC 25923 assessed as log reduction in bacterial count at 100 times MIC after 5 hrs by time-kill assay", "format": "functional", "summary_of_the_method": "(§3)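 Broth time-kill: MSSA at 10⁶ CFU/ml exposed to a wide range of dicloxacillin concentrations. CFU counted after 5 and 24 h and expressed as change in log₁₀ CFU/ml from time zero. Multiples refer to the MIC by CLSI microdilution at pH 7.4. n = 3.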"}, "Staphylococcus aureus [7]": {"system": "Staphylococcus aureus", "test": "Bactericidal activity against Staphylococcus aureus ATCC 25923 assessed as log reduction in bacterial count at MIC after 5 hrs by time-kill assay", "format": "functional", "summary_of_the_method": "as §3"}, "Staphylococcus aureus [8]": {"system": "Staphylococcus aureus", "test": "Bacteriostatic activity against Staphylococcus aureus ATCC 25923 at MIC between 5 to 24 hrs", "format": "functional, organism-based", "summary_of_the_method": "as §2"}, "THP-1": {"system": "THP-1", "test": "Cytotoxicity against human THP1 cells at 500 mg/L after 24 hrs by trypan blue exclusion method", "format": "cell-based", "conditions": "thp-1, 24 h", "summary_of_the_method": "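THP-1 macrophage viability was checked by trypan blue exclusion after 24 h of exposure to DCX at concentrations up to 500 mg/liter.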"}, "Staphylococcus aureus [9]": {"system": "Staphylococcus aureus", "test": "Bactericidal activity against Staphylococcus aureus ATCC 25923 assessed as log change in bacterial count after 24 hrs", "format": "functional", "summary_of_the_method": "as §2"}, "[10]": {"test": "AUC (24 hrs) in NMRI mouse at 30 mg/kg, sc", "format": "ADME, organism-based", "set-up": "time < 24 hr, dose 30 mg/kg, route subcutaneous", "conditions": "plasma", "summary_of_the_method": "(§4)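 Single subcutaneous DCX doses given to NMRI mice. Blood was collected into EDTA tubes, and plasma drug was assayed by microbiological bioassay with S. lutea ATCC 9391 (detection limit 1.5 mg/liter, linear to 100 mg/liter). Values came from noncompartmental analysis. Terminal half-life was fitted monoexponentially to the last four time points. AUC24 combined the trapezoidal rule over mean points with exact integration of the fitted curve extrapolated to 24 h.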"}, "[11]": {"test": "AUC (24 hrs) in NMRI mouse at 1200 mg/kg, sc", "format": "ADME, organism-based", "set-up": "time < 24 hr, dose 1200 mg/kg, route subcutaneous", "conditions": "plasma"}, "[12]": {"test": "Cmax in NMRI mouse at 1200 mg/kg, sc", "format": "ADME, organism-based", "set-up": "dose 1200 mg/kg, route subcutaneous", "conditions": "in vivo"}, "[13]": {"test": "Half-life in NMRI mouse at 300 mg/kg, sc", "format": "ADME, organism-based", "set-up": "dose 300 mg/kg, route subcutaneous", "conditions": "in vivo", "summary_of_the_method": "as §4"}, "[14]": {"test": "Ratio of fAUC (24 hrs) in NMRI mouse at 160 mg/kg administered every 3 hrs to MIC for Staphylococcus aureus E19977", "format": "functional", "summary_of_the_method": "(§5)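 Free-drug AUC24/MIC was modelled for repeated subcutaneous regimens. Single-dose NMRI plasma concentration-time curves were combined with the best-fitting square-root expression for the concentration-dependent free fraction. The result was divided by the E19977 MIC.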"}, "[15]": {"test": "Ratio of fAUC (24 hrs) in NMRI mouse at 200 mg/kg administered every 6 hrs to MIC for Staphylococcus aureus E19977", "format": "functional", "summary_of_the_method": "(§6)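 Modeled free AUC over 24 h divided by the MIC, not measured directly. Single subcutaneous DCX doses were given to NMRI mice, and plasma was assayed by S. lutea bioassay. Noncompartmental analysis used trapezoidal mean points plus a fitted monoexponential extrapolated to 24 h. Free fraction came from a square-root fit to plasma ultrafiltration binding (10–400 mg/liter spike, 1 h, 37°C). The MIC was measured by broth microdilution at pH 7.4.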"}, "[16]": {"test": "Ratio of fAUC (24 hrs) in NMRI mouse at 120 mg/kg administered every 6 hrs to MIC for Staphylococcus aureus E19977", "format": "functional", "summary_of_the_method": "as §5"}, "[17]": {"test": "Ratio of fAUC (24 hrs) in NMRI mouse at 300 mg/kg administered every 12 hrs to MIC for Staphylococcus aureus E19977", "format": "functional", "summary_of_the_method": "as §6"}, "[18]": {"test": "Ratio of fCmax in NMRI mouse at 120 mg/kg administered every 3 hrs to MIC for Staphylococcus aureus E19977", "format": "functional", "summary_of_the_method": "(§7)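 Free Cmax/MIC was modelled, not measured. Single-dose subcutaneous plasma curves from NMRI mice were projected to the multiple-dose regimens. Free fraction came from a square-root fit of unbound fraction versus total concentration. Binding was measured by ultrafiltration of mouse plasma spiked with 10–400 mg/liter and held 1 h at 37°C. MIC was for strain E19977.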"}, "[19]": {"test": "Ratio of fCmax in NMRI mouse at 200 mg/kg administered every 4 hrs to MIC for Staphylococcus aureus E19977", "format": "functional", "summary_of_the_method": "as §7"}, "[20]": {"test": "Ratio of fCmax in NMRI mouse at 80 mg/kg administered every 8 hrs to MIC for Staphylococcus aureus E19977", "format": "functional", "summary_of_the_method": "as §7"}, "[21]": {"test": "Ratio of fCmax in NMRI mouse at 300 mg/kg administered every 12 hrs to MIC for Staphylococcus aureus E19977", "format": "functional", "summary_of_the_method": "as §7"}, "Mus musculus": {"species_on_record": "Mus musculus", "test": "Protein binding in NMRI mouse at 10 mg/l by ultrafiltration", "format": "ADME, organism-based", "conditions": "in vivo", "summary_of_the_method": "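Plasma binding was measured by ultrafiltration. EDTA blood from healthy mice, or from NMRI mice infected intraperitoneally for 6 h with E19977, was spiked with DCX at 10–400 mg/liter, with PBS controls. Samples were held 1 h at 37°C, then centrifuged through 30-kDa filters at 3,000 × g for 8 min at 37°C. Total and filtrate drug were measured by S. lutea bioassay.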"}, "[22]": {"test": "fT>MIC in Staphylococcus aureus E19977 infected NMRI mouse at 30 mg/kg administered every 2 hrs", "format": "functional", "summary_of_the_method": "as §1"}, "[23]": {"test": "fT>MIC in Staphylococcus aureus E19977 infected NMRI mouse at 120 mg/kg administered every 3 hrs", "format": "functional", "summary_of_the_method": "as §1"}, "[24]": {"test": "fT>MIC in Staphylococcus aureus E19977 infected NMRI mouse at 160 mg/kg administered every 3 hrs", "format": "functional", "summary_of_the_method": "as §1"}, "Staphylococcus aureus [25]": {"system": "Staphylococcus aureus", "test": "Antimicrobial activity against Staphylococcus aureus E19977 by broth microdilution method at pH 7.4"}, "[26]": {"test": "Ratio of fAUC (24 hrs) in NMRI mouse at 340 mg/kg administered every 24 hrs to MIC for Staphylococcus aureus E19977"}}, "note": "Active and inactive are the calls of the source. The rule behind the calls is not given here."}
{"smiles": "Cc1onc(-c2c(Cl)cccc2Cl)c1C(=O)N[C@@H]1C(=O)N2[C@@H]1SC(C)(C)[C@@H]2C(=O)O", "note": "[DICLOXACILLIN]", "values": [{"measurement": "fT>MIC", "setting": "[1]", "value": 25, "unit": "%"}, {"measurement": "fT>MIC", "setting": "[2]", "value": 65.28, "unit": "%"}, {"measurement": "fT>MIC", "setting": "[3]", "value": 57.5, "unit": "%"}, {"measurement": "fT>MIC", "setting": "[4]", "value": 35.97, "unit": "%"}, {"measurement": "Activity", "setting": "Staphylococcus aureus [5]", "value": 0.07, "unit": "mg/L"}, {"measurement": "FC", "setting": "Staphylococcus aureus [6]", "value": "<1"}, {"measurement": "FC", "setting": "Staphylococcus aureus [7]", "value": "<1"}, {"measurement": "Activity", "setting": "Staphylococcus aureus [8]", "value": "Active"}, {"measurement": "Activity", "setting": "THP-1", "value": "Non-toxic"}, {"measurement": "Emax", "setting": "Staphylococcus aureus [9]", "value": -3.19, "unit": "deltalog10CFU/ml"}, {"measurement": "AUC at 24 h", "setting": "[10]", "value": 21.4, "unit": "µg·h/mL"}, {"measurement": "AUC at 24 h", "setting": "[11]", "value": 190, "unit": "µg·h/mL"}, {"measurement": "Cmax", "setting": "[12]", "value": 222, "unit": "µg/mL"}, {"measurement": "half-life", "setting": "[13]", "value": 30, "unit": "min"}, {"measurement": "fAUC/MIC", "setting": "[14]", "value": 556.4, "unit": "h"}, {"measurement": "fAUC/MIC", "setting": "[15]", "value": 411.61, "unit": "h"}, {"measurement": "fAUC/MIC", "setting": "[16]", "value": 175.82, "unit": "h"}, {"measurement": "fAUC/MIC", "setting": "[17]", "value": 439.15, "unit": "h"}, {"measurement": "Ratio", "setting": "[18]", "value": 61.6}, {"measurement": "Ratio", "setting": "[19]", "value": 101.92}, {"measurement": "Ratio", "setting": "[20]", "value": 30.64}, {"measurement": "Ratio", "setting": "[21]", "value": 196.76}, {"measurement": "Activity", "setting": "Mus musculus", "value": 93.9, "unit": "%"}, {"measurement": "fT>MIC", "setting": "[22]", "value": 45.83, "unit": "%"}, {"measurement": "fT>MIC", "setting": "[23]", "value": 75.56, "unit": "%"}, {"measurement": "fT>MIC", "setting": "[24]", "value": 96.11, "unit": "%"}, {"measurement": "MIC", "setting": "Staphylococcus aureus [25]", "value": 0.5, "unit": "µg/mL"}, {"measurement": "fAUC/MIC", "setting": "[26]", "value": 259.37, "unit": "h"}]}
